Data: ChEMBL document CHEMBL4049389, “Design, synthesis and biological evaluation of aminobenzyloxyarylamide derivatives as selective κ opioid receptor antagonists” (Eur J Med Chem, 2017)
Activity calls are given as the source filed them. No cut-off for these calls is given here.

Columns and labels:
[1] = molecular target: T1, Kappa-type opioid receptor (Homo sapiens, UniProt P41145); test: Displacement of [3H]U69593 from recombinant human kappa-opioid receptor expressed in CHO cell membranes at 1 X 10^-5 M after 60 mins by liquid scintillation counting method relative to control
Summary of the method: (§1)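 Single-concentration radioligand displacement in membranes from CHO (κ, μ) or HEK293 (δ) cells expressing human receptors. Radioligands were [3H]-U69,593, [3H]-DAMGO and [3H]-DPDPE, incubated in Tris-HCl at 25 °C for 60 min, filtered and counted by scintillation. Read-out was percent inhibition of specific binding; assays were done in duplicate.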

Mu-type opioid receptor [2] = molecular target: T2, Mu-type opioid receptor (Homo sapiens, UniProt P35372); test: Displacement of [3H]DAMGO from recombinant human mu-opioid receptor expressed in CHO cell membranes after 60 mins by liquid scintillation counting method
Mu-type opioid receptor [3] = molecular target: T2, Mu-type opioid receptor; test: Displacement of [3H]DAMGO from recombinant human mu-opioid receptor expressed in CHO cell membranes at 1 X 10^-5 M after 60 mins by liquid scintillation counting method relative to control; summary of the method: as §1
Mus musculus [4] = test: Antidepressant-like activity in ICR mouse assessed as decrease in immobility time at 30 mg/kg, ip administered 30 mins prior to test measured for last 4 mins of 6 mins observation by forced swim test; assay type: functional, organism-based
Summary of the method: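 Male ICR mice (20–25 g), 10 per group, adapted ≥15 min before testing. Dosed i.p. with saline vehicle 30 min pretest. Each mouse was placed in a cylinder 10 cm wide with water 6 cm deep at 25 °C for 6 min. Immobility was scored over the last 4 min; mean ± SEM.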

Mus musculus [5] = test: Anxiolytic activity in ICR mouse assessed as increase in time spent on open arms at 30 mg/kg, ip administered 30 mins prior to test measured for 5 mins by elevated plus maze test; assay type: functional, organism-based
Summary of the method: (§2)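 Male ICR mice (18–22 g), 10 per group, adapted ≥1 h. Dosed i.p. with saline vehicle 30 min pretest. Maze elevated 50 cm; each mouse started on the central platform facing an open arm. Entries and time in open and closed arms were video-tracked over 5 min, expressed as OE/(CE+OE) and OT/(OT+CT); mean ± SEM.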

[6] = molecular target: T1, Kappa-type opioid receptor; test: Displacement of [3H]U69593 from recombinant human kappa-opioid receptor expressed in CHO cell membranes at 1 X 10^-6 M after 60 mins by liquid scintillation counting method relative to control; summary of the method: as §1
Homo sapiens [7] = species: Homo sapiens; test: Selectivity ratio of IC50 for antagonist activity at recombinant human mu-opioid receptor expressed in CHO cell membranes assessed as inhibition of DAMGO-induced [35S]GTPgammaS binding to IC50 for antagonist activity at recombinant human kappa-opioid receptor expressed in CHO cell membranes assessed as inhibition of U69593-induced [35S]GTPgammaS binding
Summary of the method: (§3)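 Membranes from CHO cells (κ, μ) or HEK293 cells (δ) expressing human opioid receptors. Assay buffer was 20 mM HEPES pH 7.4, 5 mM MgCl2, 100 mM NaCl, 1 mM EDTA, 1 mM DTT with GDP. GTP-γ-35S was 0.5 nM final. Agonist at ~80% max stimulation: U69,593 300 nM (κ), DAMGO (μ), DPDPE 30 nM (δ). Read by WGA SPA, 11-point curves, four-parameter fit; mean ± SEM of ≥3 experiments.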

Mu-type opioid receptor [8] = molecular target: T2, Mu-type opioid receptor; test: Antagonist activity at recombinant human mu-opioid receptor expressed in CHO cell membranes assessed as inhibition of DAMGO-induced [35S]GTPgammaS binding after 4 hrs by microbeta scintillation counting method; assay type: functional; summary of the method: as §3
Homo sapiens [9] = species: Homo sapiens; test: Selectivity ratio of IC50 for antagonist activity at recombinant human delta-opioid receptor expressed in HEK293 cell membranes assessed as inhibition of DPDPE-induced [35S]GTPgammaS binding to IC50 for antagonist activity at recombinant human kappa-opioid receptor expressed in CHO cell membranes assessed as inhibition of U69593-induced [35S]GTPgammaS binding; summary of the method: as §3
Homo sapiens [10] = species: Homo sapiens; test: Selectivity ratio of Ki for displacement of [3H]DPDPE from recombinant human delta-opioid receptor expressed in HEK293 cell membranes to Ki for displacement of [3H]U69593 from recombinant human kappa-opioid receptor expressed in CHO cell membranes
[11] = molecular target: T3, Delta-type opioid receptor (Homo sapiens, UniProt P41143); test: Displacement of [3H]DPDPE from recombinant human delta-opioid receptor expressed in HEK293 cell membranes at 1 X 10^-6 M after 60 mins by liquid scintillation counting method relative to control; summary of the method: as §1
Mu-type opioid receptor [12] = molecular target: T2, Mu-type opioid receptor; test: Displacement of [3H]DAMGO from recombinant human mu-opioid receptor expressed in CHO cell membranes at 1 X 10^-6 M after 60 mins by liquid scintillation counting method relative to control; summary of the method: as §1
[13] = molecular target: T3, Delta-type opioid receptor; test: Displacement of [3H]DPDPE from recombinant human delta-opioid receptor expressed in HEK293 cell membranes at 1 X 10^-5 M after 60 mins by liquid scintillation counting method relative to control; summary of the method: as §1
[14] = molecular target: T1, Kappa-type opioid receptor; test: Displacement of [3H]U69593 from recombinant human kappa-opioid receptor expressed in CHO cell membranes after 60 mins by liquid scintillation counting method
[15] = molecular target: T3, Delta-type opioid receptor; test: Antagonist activity at recombinant human delta-opioid receptor expressed in HEK293 cell membranes assessed as inhibition of DPDPE-induced [35S]GTPgammaS binding after 2 hrs by microbeta scintillation counting method; assay type: functional; summary of the method: as §3
[16] = molecular target: T3, Delta-type opioid receptor; test: Displacement of [3H]DPDPE from recombinant human delta-opioid receptor expressed in HEK293 cell membranes after 60 mins by liquid scintillation counting method
Homo sapiens [17] = species: Homo sapiens; test: Selectivity ratio of Ki for displacement of [3H]DAMGO from recombinant human mu-opioid receptor expressed in CHO cell membranes to Ki for displacement of [3H]U69593 from recombinant human kappa-opioid receptor expressed in CHO cell membranes
Mus musculus [18] = test: Anxiolytic activity in ICR mouse assessed as increase in number of open arm entries at 30 mg/kg, ip administered 30 mins prior to test measured for 5 mins by elevated plus maze test; assay type: functional, organism-based; summary of the method: as §2
[19] = molecular target: T1, Kappa-type opioid receptor; test: Antagonist activity at recombinant human kappa-opioid receptor expressed in CHO cell membranes assessed as inhibition of U69593-induced [35S]GTPgammaS binding after 4 hrs by microbeta scintillation counting method; assay type: functional; summary of the method: as §3
[20] = Oral bioavailability in rat at 10 mg/kg by LC-MS/MS analysis; assay type: ADME, organism-based; settings: in vivo
[21] = Half life in rat at 1 or 10 mg/kg, iv or po by LC-MS/MS analysis; assay type: ADME, organism-based; settings: in vivo
[22] = Tmax in rat at 1 or 10 mg/kg, iv or po by LC-MS/MS analysis; assay type: ADME, organism-based; settings: in vivo

T3 sequence (P41143 whole entry): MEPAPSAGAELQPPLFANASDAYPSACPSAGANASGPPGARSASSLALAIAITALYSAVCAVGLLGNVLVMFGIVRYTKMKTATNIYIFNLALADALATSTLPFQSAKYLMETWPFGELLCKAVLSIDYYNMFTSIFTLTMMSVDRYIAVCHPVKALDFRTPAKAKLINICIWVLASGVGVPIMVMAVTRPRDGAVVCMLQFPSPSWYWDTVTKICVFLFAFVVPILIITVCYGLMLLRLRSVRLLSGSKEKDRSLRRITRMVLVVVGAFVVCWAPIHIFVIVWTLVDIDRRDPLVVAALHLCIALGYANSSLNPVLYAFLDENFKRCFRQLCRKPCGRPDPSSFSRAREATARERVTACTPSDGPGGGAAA
T2 sequence (P35372 whole entry): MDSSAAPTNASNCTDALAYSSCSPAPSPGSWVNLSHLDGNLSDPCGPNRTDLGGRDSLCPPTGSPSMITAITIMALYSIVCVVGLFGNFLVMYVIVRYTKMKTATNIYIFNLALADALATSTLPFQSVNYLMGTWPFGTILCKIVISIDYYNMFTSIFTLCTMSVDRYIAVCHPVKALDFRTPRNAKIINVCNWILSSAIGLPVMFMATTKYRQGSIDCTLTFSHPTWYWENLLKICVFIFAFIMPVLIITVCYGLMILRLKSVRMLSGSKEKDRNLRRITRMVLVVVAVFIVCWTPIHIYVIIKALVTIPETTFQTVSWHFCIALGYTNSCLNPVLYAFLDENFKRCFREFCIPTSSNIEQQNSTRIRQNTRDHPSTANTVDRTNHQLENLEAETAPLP
T1 sequence (P41145 whole entry): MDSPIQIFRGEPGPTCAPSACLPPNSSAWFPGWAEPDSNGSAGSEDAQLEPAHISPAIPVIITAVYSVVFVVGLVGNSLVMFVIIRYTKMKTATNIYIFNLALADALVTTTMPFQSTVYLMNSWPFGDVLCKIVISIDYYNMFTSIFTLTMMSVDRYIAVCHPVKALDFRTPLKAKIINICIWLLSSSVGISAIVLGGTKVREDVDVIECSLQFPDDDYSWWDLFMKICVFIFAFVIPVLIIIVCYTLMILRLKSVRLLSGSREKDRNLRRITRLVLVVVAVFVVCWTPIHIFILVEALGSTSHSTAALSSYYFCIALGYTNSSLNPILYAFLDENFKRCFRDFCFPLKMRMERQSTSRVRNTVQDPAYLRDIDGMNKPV

| SMILES | inhibition [1] [%] | Ki (Mu-type opioid receptor [2]) [nM] | inhibition (Mu-type opioid receptor [3]) [%] | inhibition [6] [%] | Ratio Ki (Homo sapiens [10]) | inhibition [11] [%] | inhibition (Mu-type opioid receptor [12]) [%] | inhibition [13] [%] | Ki [14] [nM] | Ki [16] [nM] | Ratio Ki (Homo sapiens [17]) | further results |
| --- | --- | --- | --- | --- | --- | --- | --- | --- | --- | --- | --- | --- |
| Cc1cc(C)cc(C2CCCN2Cc2ccc(Oc3ccc(C(N)=O)cc3F)cc2)c1 (racemic) | 100 | 90.9 | 93.6 | 97 | 7.6 | 45.5 | 56.1 | 87.2 | 11.9 | 91.5 | 7.6 | Activity (Mus musculus [4]): Active; Activity (Mus musculus [5]): Active; Ratio IC50 (Homo sapiens [7]): 3.4; IC50 (Mu-type opioid receptor [8]): 22.6 nM; Ratio IC50 (Homo sapiens [9]): 14.3; IC50 [15]: 95.5 nM; Activity (Mus musculus [18]): Active; IC50 [19]: 6.68 nM |
| COc1ccc(C2CCCN2Cc2ccc(Oc3ccc(C(N)=O)c4ccccc34)cc2)cc1 (stereo unspecified) | 80.5 | > 10000 | 15 | 46.5 | > 2.2 | 0 | 0 | 9 | 4600 | > 10000 | > 2.2 | – |
| Cc1cc(C)cc(C2CCCN2Cc2ccc(Oc3ccc(C(N)=O)cc3F)c(Cl)c2)c1 (stereo unspecified) | 100 | 220 | 94.2 | 98.5 | 12.2 | 54.1 | 51.4 | 92.4 | 15.7 | 191 | 14 | Activity (Mus musculus [4]): Active; Activity (Mus musculus [5]): Active; Ratio IC50 (Homo sapiens [7]): 15.5; IC50 (Mu-type opioid receptor [8]): 144 nM; Ratio IC50 (Homo sapiens [9]): 1.7; IC50 [15]: 15.8 nM; Activity (Mus musculus [18]): Active; IC50 [19]: 9.32 nM |
| Cc1cc(C)cc(C2CCCN2Cc2ccc(Oc3ccc(C(N)=O)cc3F)c(F)c2)c1 (stereo unspecified) | 98.7 | 27.9 | 96.8 | 95.8 | 10.1 | 37.4 | 73.4 | 89.2 | 42.7 | 429 | 0.65 | – |
| NC(=O)c1ccc(Oc2ccc(CN3CCCC3c3ccc(F)cc3)cc2)c2ccccc12 (stereo unspecified) | 39 | – | 0 | 13.8 | – | 0 | 0 | 0 | – | – | – | – |
| NC(=O)c1ccc(Oc2ccc(CN3CCCC3c3cccc(Cl)c3)cc2)c2ccccc12 (stereo unspecified) | 64.1 | – | 0 | 31.4 | – | 0 | 0 | 0 | – | – | – | – |
| NC(=O)c1ccc(Oc2ccc(CN3CCCC3c3cccc(F)c3)cc2)c2ccccc12 (stereo unspecified) | 57.9 | – | 0 | 27.7 | – | 2.3 | 0 | 4 | – | – | – | – |
| Cc1cc(C)cc(C2CCCN2Cc2ccc(Oc3ccc(C(N)=O)cc3)c(Cl)c2)c1 (stereo unspecified) | 100 | 32.3 | 99.1 | 99.3 | 13 | 36.5 | 78.8 | 87.5 | 37.6 | 489 | 0.85 | – |
| Cc1cccc(C2CCCN2Cc2ccc(Oc3ccc(C(N)=O)c4ccccc34)cc2)c1 (stereo unspecified) | 86.9 | > 10000 | 16.3 | 39.9 | > 5.8 | 0 | 0 | 0 | 1740 | > 10000 | > 5.8 | Activity (Mus musculus [4]): Active; Activity (Mus musculus [5]): Active; Activity (Mus musculus [18]): Active |
| Cc1cc(C)cc(C2CCCN2Cc2ccc(Oc3ccc(C(N)=O)c4ccccc34)cc2)c1 (stereo unspecified) | 23.7 | – | 0 | 12.2 | – | 0 | 0 | 0 | – | – | – | – |
| NC(=O)c1ccc(Oc2ccc(CN3CCCC3c3cccnc3)cc2)c2ccccc12 (stereo unspecified) | 12 | – | 52.2 | 5.1 | – | 0 | 11.3 | 0 | – | – | – | – |
| Cc1cc(C)cc(C2CCCN2Cc2ccc(Oc3ccc(C(N)=O)cc3)c(F)c2)c1 (stereo unspecified) | 100 | 62.8 | 95.3 | 98.8 | 9 | 45.5 | 71 | 97.1 | 29.4 | 267 | 2.13 | Activity (Mus musculus [4]): Active |
| Cc1cc(C)cc([C@@H]2CCCN2Cc2ccc(Oc3ccc(C(N)=O)cc3F)cc2)c1 [ATICAPRANT] | – | – | – | – | – | – | – | – | – | – | – | bioavailability [20]: 25%; half-life [21]: 120 to 240 min; Tmax [22]: 1 to 2 h |
| Cc1ccccc1C1CCCN1Cc1ccc(Oc2ccc(C(N)=O)c3ccccc23)cc1 (stereo unspecified) | 34 | – | 0 | 13.9 | – | 0 | 0 | 2.9 | – | – | – | – |
